Here are results for 26 compounds from ChEMBL document CHEMBL1131241, “Cyclic HIV protease inhibitors: design and synthesis of orally bioavailable, pyrazole P2/P2' cyclic ureas with improved potency” (J Med Chem, 1998).

The target of data set [1] is Human immunodeficiency virus type 1 protease (Human immunodeficiency virus 1, UniProt Q72874). As to the kind of experiment: Inhibition of HIV protease, measured by assaying the cleavage of a fluorescent peptide substrate using HPLC.
Data set [2] relates to MT2. The data set can be described thus: Cytotoxicity was determined by 50% reduction in the number of viable MT2 cells with HIV-1RF. It counts as functional. Particulars: Homo sapiens, read-out: TC50 (the source's name). The essentials:
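TC50 taken as concentration giving 50% fewer viable cells, with viability read by tetrazolium dye metabolism.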

The nature of data set [3]: Bioavailability as maximal plasma concentration in rats after 10 mg/kg oral dose. Details: dose 10 mg/kg, route oral. Particulars: rat. It counts as ADME, organism-based.
The subject of data set [4] is MT2. As to the kind of experiment: Concentration which reduced the concentration of HIV viral RNA by 90% from the level measured in an untreated infected culture. The note with it: Homo sapiens. It counts as functional. The procedure, abridged:
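MT-2 cells infected with HIV-1 RF. Uninfected cells preincubated 30 min with serial dilutions of compound in culture medium, then virus added; cultured 3 days at 37 °C, 5% CO₂. Lysed cells assayed for HIV RNA by microtiter plate hybridization. IC90 = concentration lowering viral RNA 90% versus untreated infected culture.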

Data set [5] can be described thus: Bioavailability as maximal plasma concentration in dogs after 2.5 mg/kg oral dose. It counts as ADME, organism-based, Canis lupus familiaris. Also noted: dose 2.5 mg/kg, route oral. Particulars: dog.

By Ki is commonly meant a dissociation constant, usually derived from enzyme kinetics or from competition with a known ligand. Low values mean higher affinity, high ones lower affinity. As usually defined, the Cmax is the maximum level reached in the sampled fluid or tissue. The IC90 is the point of the concentration-response curve where the effect stands at 90%.

Consider `CC(=O)c1cccc(CN2C(=O)N(Cc3cccc(C(C)=O)c3)[C@H](Cc3ccccc3)[C@H](O)[C@@H](O)[C@H]2Cc2ccccc2)c1`, for which, in data set [1], the Ki is 0.06 nM. Also, in the data set on MT2 [2], the CC50 stood at 20 µM. Moreover, the Cmax in data set [3] was 500 nM. In the data set with MT2 [4], the IC90 was determined as 39 nM.

Consider `O=C1N(Cc2cccc(-c3c[nH]cn3)c2)[C@H](Cc2ccccc2)[C@H](O)[C@@H](O)[C@@H](Cc2ccccc2)N1Cc1cccc(-c2c[nH]cn2)c1`, for which the affinity in data set [1], expressed as Ki, was 0.19 nM. In addition, the CC50 in the data set on MT2 [2] was found to be 8.8 µM. The compound also gave a Cmax in data set [3] of less than 42 nM. Moreover, the IC90 in the data set with MT2 [4] was determined as 84 nM.

`CCC(=O)c1cccc(CN2C(=O)N(Cc3cccc(C(=O)CC)c3)[C@H](Cc3ccccc3)[C@H](O)[C@@H](O)[C@H]2Cc2ccccc2)c1` registered a Ki in data set [1] of 0.21 nM. In addition, in the data set with MT2 [2], the CC50 was more than 80 µM. Moreover, it took 142 nM to reach the 90% level in the data set with MT2 [4] (IC90).

Consider `O=C1N[C@H](Cc2ccccc2)[C@H](O)[C@@H](O)[C@@H](Cc2ccccc2)N1Cc1cccc(-c2cc[nH]n2)c1`, for which the Ki in data set [1] is 0.26 nM. In the data set with MT2 [2], the CC50 is 21 µM. Besides, the Cmax in data set [3] is 780 nM. In addition, the 90% effect level with MT2 [4] (IC90) was put at 67 nM.

In the case of `O=C1N(Cc2cccc(C(=O)C(F)(F)F)c2)[C@H](Cc2ccccc2)[C@H](O)[C@@H](O)[C@@H](Cc2ccccc2)N1Cc1cccc(C(=O)C(F)(F)F)c1`, the affinity in data set [1] corresponds to a Ki of 0.037 nM. In the data set with MT2 [2], the CC50 was found to be 5.4 µM. The compound further returned an IC90 in the data set on MT2 [4] of 33 nM.

Turning to `CCC/C(=N/O)c1cccc(CN2C(=O)N(Cc3cccc(/C(CCC)=N/O)c3)[C@H](Cc3ccccc3)[C@H](O)[C@@H](O)[C@H]2Cc2ccccc2)c1`, the Ki in data set [1] was 0.031 nM. For the same compound, in the data set with MT2 [2], the CC50 came to 3.7 µM. For the same compound, in the data set on MT2 [4], the 90% effect level (IC90) was put at 64 nM.

`O=C1N(Cc2cccc(-c3nc[nH]n3)c2)[C@H](Cc2ccccc2)[C@H](O)[C@@H](O)[C@@H](Cc2ccccc2)N1Cc1cccc(-c2nc[nH]n2)c1` returned a Ki in data set [1] of 0.052 nM. The CC50 with MT2 [2] was found to be 53 µM. In the data set on MT2 [4], this compound gave an IC90 of 128 nM.

In the case of `O=C1N(Cc2cccc(/C(=N/O)C(F)(F)F)c2)[C@H](Cc2ccccc2)[C@H](O)[C@@H](O)[C@@H](Cc2ccccc2)N1Cc1cccc(/C(=N\O)C(F)(F)F)c1`, the Ki in data set [1] is 3.9 nM. For the same compound, the CC50 with MT2 [2] amounted to 14 µM. Also, the IC90 in the data set on MT2 [4] is 714 nM.

Turning to `O=Cc1cccc(CN2C(=O)N(Cc3cccc(C=O)c3)[C@H](Cc3ccccc3)[C@H](O)[C@@H](O)[C@H]2Cc2ccccc2)c1`, in data set [1], the Ki amounted to 0.44 nM. Moreover, in the data set with MT2 [2], the CC50 was 19 µM. Besides, the highest level in data set [3] (Cmax) was 260 nM. In the data set on MT2 [4], this compound yielded an IC90 of 36 nM.

`O=C1N(Cc2cccc(CO)c2)[C@H](Cc2ccccc2)[C@H](O)[C@@H](O)[C@@H](Cc2ccccc2)N1Cc1cccc(-c2cc[nH]n2)c1` displayed an inhibition constant Ki in data set [1] of 0.16 nM. Moreover, the CC50 with MT2 [2] turned out to be 20 µM. Also, in data set [3], the concentration peaked (Cmax) at 110 nM. For the same compound, in the data set on MT2 [4], the 90% effect concentration (IC90) was 234 nM.

The compound `O=C1N(Cc2cccc(-c3nnn[nH]3)c2)[C@H](Cc2ccccc2)[C@H](O)[C@@H](O)[C@@H](Cc2ccccc2)N1Cc1cccc(-c2nnn[nH]2)c1` came in with an inhibition constant (Ki) in data set [1] of 6.6 nM. Also, in the data set on MT2 [2], the CC50 worked out at 78 µM. Also, the IC90 in the data set on MT2 [4] was more than 70000 nM.

`CC/C(=N/O)c1cccc(CN2C(=O)N(Cc3cccc(/C(CC)=N/O)c3)[C@H](Cc3ccccc3)[C@H](O)[C@@H](O)[C@H]2Cc2ccccc2)c1` displayed a Ki in data set [1] of 0.031 nM. Besides, the CC50 in the data set with MT2 [2] came out at 5 µM. Besides, it took 7 nM to reach the 90% level with MT2 [4] (IC90).

On to `CC(C)(C)C(=O)c1cccc(CN2C(=O)N(Cc3cccc(C(=O)C(C)(C)C)c3)[C@H](Cc3ccccc3)[C@H](O)[C@@H](O)[C@H]2Cc2ccccc2)c1`, for which the affinity in data set [1] corresponds to a Ki of 3.6 nM.

Take `CCCC(=O)c1cccc(CN2C(=O)N(Cc3cccc(C(=O)CCC)c3)[C@H](Cc3ccccc3)[C@H](O)[C@@H](O)[C@H]2Cc2ccccc2)c1`: in data set [1], the inhibitory constant (Ki) amounted to 1.4 nM. In the data set on MT2 [2], the CC50 is more than 77 µM. The compound further yielded an IC90 in the data set on MT2 [4] of 1440 nM.

In the case of `O=C1N(Cc2cccc(-c3cn[nH]c3)c2)[C@H](Cc2ccccc2)[C@H](O)[C@@H](O)[C@@H](Cc2ccccc2)N1Cc1cccc(-c2cn[nH]c2)c1`, affinity in data set [1] was put at a Ki of 0.62 nM. Moreover, the CC50 in the data set with MT2 [2] stood at 1.4 µM. In addition, the Cmax in data set [3] was 75 nM. In the data set with MT2 [4], this compound gave an IC90 of 32 nM.

With `O=C(NCCN1CCOCC1)c1cccc(CN2C(=O)N(Cc3cccc(-c4cc[nH]n4)c3)[C@H](Cc3ccccc3)[C@H](O)[C@@H](O)[C@H]2Cc2ccccc2)c1`, the affinity in data set [1] corresponds to a Ki of 0.052 nM. Also, the CC50 in the data set on MT2 [2] amounted to 43 µM. Moreover, in the data set on MT2 [4], the 90% effect level (IC90) was put at 128 nM.

`O=C1N(Cc2cccc(/C=N\O)c2)[C@H](Cc2ccccc2)[C@H](O)[C@@H](O)[C@@H](Cc2ccccc2)N1Cc1cccc(/C=N/O)c1` had a Ki in data set [1] of 0.01 nM. In addition, the CC50 in the data set with MT2 [2] came to 16 µM. The peak level in data set [3] (Cmax) was 300 nM. It took 5 nM to reach the 90% level in the data set with MT2 [4] (IC90).

In turn, `O=C1N(Cc2cccc(-c3cc[nH]n3)c2)[C@H](Cc2ccccc2)[C@H](O)[C@@H](O)[C@@H](Cc2ccccc2)N1Cc1cccc(-c2cc[nH]n2)c1` gave an inhibition constant Ki in data set [1] of 0.027 nM. For the same compound, in the data set on MT2 [2], the CC50 was found to be 4.2 µM. In data set [3], this compound gave a Cmax of 68 nM. For the same compound, in the data set on MT2 [4], the IC90 was 20 nM.

In data set [1], `C/C(=N/O)c1cccc(CN2C(=O)N(Cc3cccc(/C(C)=N/O)c3)[C@H](Cc3ccccc3)[C@H](O)[C@@H](O)[C@H]2Cc2ccccc2)c1` registered a Ki of 0.018 nM. For the same compound, the CC50 in the data set with MT2 [2] was determined as 81 µM. This compound yielded a Cmax in data set [3] of 60 nM. For the same compound, the 90% effect level in the data set on MT2 [4] (IC90) was put at 2 nM.

As to `O=C1N(Cc2cccc(-c3ncc[nH]3)c2)[C@H](Cc2ccccc2)[C@H](O)[C@@H](O)[C@@H](Cc2ccccc2)N1Cc1cccc(-c2ncc[nH]2)c1`, the affinity in data set [1] corresponds to a Ki of 0.16 nM. The CC50 in the data set on MT2 [2] was 78 µM. The IC90 in the data set with MT2 [4] is 234 nM.

Compound `O=C1N(Cc2cccc(-c3c[nH]nn3)c2)[C@H](Cc2ccccc2)[C@H](O)[C@@H](O)[C@@H](Cc2ccccc2)N1Cc1cccc(-c2c[nH]nn2)c1` showed a Ki in data set [1] of 0.17 nM. In the data set on MT2 [2], the CC50 is 47 µM. Moreover, the 90% effect level in the data set on MT2 [4] (IC90) was put at 94 nM.

In data set [1], `Nc1cccc(CN2C(=O)N(Cc3cccc(-c4cc[nH]n4)c3)[C@H](Cc3ccccc3)[C@H](O)[C@@H](O)[C@H]2Cc2ccccc2)c1` came in with a Ki of 0.035 nM. The compound also yielded a Cmax in data set [5] of 850 nM. Also, the CC50 with MT2 [2] is 6.8 µM. In addition, in the data set with MT2 [4], the IC90 was 27 nM.

For `O=C1N(Cc2cccnc2)[C@H](Cc2ccccc2)[C@H](O)[C@@H](O)[C@@H](Cc2ccccc2)N1Cc1cccc(-c2cc[nH]n2)c1`, the affinity in data set [1] corresponds to a Ki of 0.17 nM. In the data set on MT2 [2], the CC50 is 6.3 µM. Further, the IC90 in the data set with MT2 [4] amounted to 94 nM.

Consider `O=C1N(Cc2ccc(O)cc2)[C@H](Cc2ccccc2)[C@H](O)[C@@H](O)[C@@H](Cc2ccccc2)N1Cc1cccc(-c2cc[nH]n2)c1`, for which the Ki in data set [1] was found to be 0.021 nM. For the same compound, in the data set with MT2 [2], the CC50 was 4.8 µM. This compound came in with an IC90 in the data set with MT2 [4] of 30 nM.

In the case of `COC(=O)c1cccc(CN2C(=O)N(Cc3cccc(-c4cc[nH]n4)c3)[C@H](Cc3ccccc3)[C@H](O)[C@@H](O)[C@H]2Cc2ccccc2)c1`, the Ki in data set [1] is 0.14 nM. Also, the CC50 with MT2 [2] worked out at 5.7 µM. In data set [3], this compound came in with a Cmax of 320 nM. The compound also returned an IC90 in the data set on MT2 [4] of 32 nM.

In turn, `Nc1cccc(CN2C(=O)N(Cc3cccc(N)c3)[C@H](Cc3ccccc3)[C@H](O)[C@@H](O)[C@H]2Cc2ccccc2)c1` [MOZENAVIR] registered a Cmax in data set [3] of 2250 nM.
